The list is not random: actives were taken first. Their share in the collection is about 4.9%.
STAT1 inh = reduces IFN-gamma driven STAT1 reporter signal; NIH 3T3 STAT1-luciferase reporter, luminescence; inhibition, % at 5.5 µM; 200,000 compounds, 0.35% hits; AID 920;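 active = inhibition above a set limit, the mean inhibition across all tested compounds plus 3 SD, cut at about 34% in these data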;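 note: 0% = IFN-gamma with DMSO and 100% = IFN-gamma with 300 µM nifuroxazide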
STAT3 inh-1 = inhibitors of IL-6 induced STAT3 signaling. U3A cells, IL-6 STAT3-luciferase reporter, luminescence; host cell line lacks STAT1. inhibition, % at 5.5 µM. 190,000 compounds, 0.89% hits;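 active = inhibition above the mean inhibition across all screened compounds plus 3 SD, cut at about 44% in these data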;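 note: 0% = DMSO only wells and 100% = 100 µM nifuroxazide control wells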
STAT1 activator = activators of IFN-gamma induced STAT1 signaling. NIH 3T3 STAT1-luciferase reporter, luminescence; 100% = IFN-gamma alone, no compound. activation (% of control), % at 5.5 µM. 200,000 compounds, 2.6% hits. AID 932;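 active = activation above the screen-wide mean activation plus 3 SD, cut at about 130% in these data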;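 note: raw ratio to IFN-gamma control signal so 100% means no change and 0% no light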
NF-kB neuron act = NF-kB expression increase, human neuronal cells | NF-kB reporter expression; active compounds read high | 190,000 compounds, 1.6% hits | AID 1239 | fold change at 12.5 µM; in the data active = fold change above about 3.3
APP 5'UTR act = activates APP 5'UTR luciferase reporter. SH-SY5Y APP 5'UTR luciferase reporter, luminescence; zero percent = DMSO vehicle wells. activation, % at 2 µM. 190,000 compounds, 1% hits. AID 1276;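 active = activation above a set limit, based on mean plus 3 SD of controls, cut at about 140% in these data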
STAT3 activator = increases IL-6 driven STAT3 reporter signal | 190,000 compounds, 0.91% hits | activation (% of control), % at 5.6 µM | AID 871 | U3A cells, IL-6 STAT3-luciferase reporter, luminescence; 100% = signal with IL-6 EC80 alone;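 active = activation above the screen-wide mean of compound activation plus 3 SD, cut at about 130% in these data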;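 note: 0% = background luminescence of wells with medium and substrate only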
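Test system: STAT3-luciferase reporter U3A cells; Detection: reporter luminescence signal; Times: 1 h compound pre-exposure, 6 h IL-6 stimulation, 37 °C; Benchmarks: IL-6-only high control; Also added: IL-6 stimulus at 33 ng/mL final.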
STAT3 inh-2 = STAT3 inhibition, confirmation assay. shares compounds with STAT3 inh-1. U3A cells, IL-6 STAT3 luciferase reporter, luminescence; cell line lacks STAT1. inhibition, % at 5.7 µM. 1,200 compounds, 45% hits. AID 1265;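 active = inhibition above the hit cutoff computed for the primary STAT3 screen, cut at about 44% in these data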;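 note: 0% = IL-6 plus DMSO and 100% = IL-6 plus nifuroxazide control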
NFkB inh 2 = inhibits NF-kappaB, counter-screen to STAT3 inhibitors. inhibition, % at 5.7 µM. HEK293T NF-kB luciferase reporter, TNF-alpha induced. shares compounds with STAT3 inh-1. 1,200 compounds, 36% hits;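 active = inhibition above the mean of solvent-only control wells plus 3 SD, cutoff set per campaign, cut at about 13% in these data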;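 note: 0% = TNF-alpha with DMSO and 100% = TNF-alpha with MG high control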
STAT1 inh 2 = STAT1 inhibition in STAT3 inhibitor counter-screen. shares compounds with STAT3 inh-1. NIH 3T3 STAT1-luciferase reporter, IFN-gamma induced, luminescence. inhibition, % at 5.7 µM. 1,200 compounds, 27% hits;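 active = inhibition above the mean plus 3 SD of solvent-only control wells, limit set per screening run, cut at about 16% in these data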;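 note: 0% = DMSO with IFN-gamma and 100% = nifuroxazide control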
Numbers without * were called inactive; . = no result given.

SMILES	STAT1 inh	STAT3 inh-1	STAT1 activator	NF-kB neuron act	APP 5'UTR act	STAT3 activator	STAT3 inh-2	NFkB inh 2	STAT1 inh 2
Cc1ccc(-c2cc3c(N=O)c4ccccc4c-3n[nH]2)cc1	33	117*	69	0.63	6	9	98*	80*	2
O=C1CC(c2ccc3c(c2)OCO3)Sc2nc3ccccc3n21 (stereo not drawn)	-22	52*	120	0.63	130	57	17	-8	-84
O=C(CSc1ncn[nH]1)CSc1ncn[nH]1	-2	0	100	1.1	-9	101	.	.	.
Fc1ccc(Sc2ccccc2CNC2=NCCN2)cc1	13	46*	88	1.3	14	63	29	-7	13
COc1cc2c(cc1OC)C1=NC(=O)CN1C(SCc1ccccc1C)=N2	12	47*	89	0.66	-5	64	43	20*	9
COc1ccc(C(=O)CSc2nnc(CC(=O)Nc3ccccc3OC)n2C)cc1	-1	10	99	0.98	-6	98	.	.	.
COc1ccc(C(=O)N2CCC(n3c(C)nc4cc(F)ccc43)CC2)cc1	10	15	89	1	-8	93	.	.	.
Cc1ccc(-c2nc3cc(N)ccc3o2)cc1	-27	59*	125	5.4*	45	51	17	-16	-120
COCCNC(=O)c1cc(C(=O)CC(C)C)c[nH]1	-1	12	99	1.2	11	99	.	.	.
Cc1cccc(NC(=O)CSC2=NN3CCCC(=O)N=C3S2)c1C	1	.	98	2.9	-7	.	.	.	.
O=C(Nc1nc2ccccc2[nH]1)c1ccc(F)cc1	-3	72*	103	2.7	107	39	34	-7	-74
O=C(O)CC(NC(=O)c1cccc([N+](=O)[O-])c1)c1ccc2c(c1)OCO2 (stereo not drawn)	-5	-2	104	1.1	8	104	.	.	.
Cc1cc(C(=O)COc2ccccc2C(N)=O)c(C)n1CC1CCCO1 (stereo not drawn)	24	73*	77	1.2	22	44	70*	22*	16*
COC(=O)/C(C#N)=C/c1ccc(OC(=O)c2ccccn2)cc1	-13	-5	113	1.4	19	103	.	.	.
N=c1c2c(n(Cc3ccc(Br)cc3)c3c1CCC3)CCCC2	19	63*	83	0.86	3	48	49*	1	22*
O=C(Cn1cnc2ccccc21)Nc1ccc(SC(F)F)cc1	22	73*	79	1.1	-15	40	65*	21*	16
O=C(NCCCn1ccnc1)C(=O)Nc1ccccc1	-16	-6	113	1.3	7	107	.	.	.
CC1CCCC(C)N1C(=C(Cl)Cl)C(=C1SCCS1)[N+](=O)[O-] (stereo not drawn)	25	11	76	0.81	-14	93	.	.	.
CCOc1ccc(-c2nnc(-c3cccs3)o2)cc1	31	79*	72	4.2*	133	39	34	-3	-88
Cc1ccc(-n2c(C)cc(C(=O)COc3cccnc3[N+](=O)[O-])c2C)cc1	14	43	88	0.69	27	65	.	.	.
COc1ccc(OC)c(C(=O)COC(=O)c2cccnc2Cl)c1	18	21	83	1.4	8	85	.	.	.
O=C(Nc1ccc(F)cc1)C1CCCCC1	6	12	94	1	-11	97	.	.	.
COC(=O)Cc1ccc(NC(=S)Nc2cccc(C)n2)cc1	-2	28	100	1.4	23	79	.	.	.
COc1ccc(C(=O)Nc2ccc3nc(C)sc3c2)cc1OC	-20	3	118	0.97	27	99	.	.	.
COc1ccccc1-c1nc2s/c(=C\c3cccs3)c(=O)n2n1	0	-10	101	0.81	-5	115	.	.	.
SMILES	STAT1 inh	STAT3 inh-1	STAT1 activator	NF-kB neuron act	APP 5'UTR act	STAT3 activator	STAT3 inh-2	NFkB inh 2	STAT1 inh 2
COc1ccc(C(=O)Nc2ccccc2C(=O)N/N=C/c2ccco2)cc1	29	48*	74	1.2	17	60	2	18*	20*
CCOC(=O)C1=C(Cc2ccc(C)cc2)C(=O)c2ccccc2C1=O	-1	60*	101	1.8	0	50	60*	12	-2
CN(C)c1ccc(NC(=O)c2cnsn2)cc1	19	50*	81	1.1	86	59	16	-14	-36
O=C(Cn1cc(Cl)ccc1=O)c1ccc(Cl)cc1	6	4	94	1.3	-8	94	.	.	.
CSc1ccc(C(=O)C2CCCN(C(=O)Cc3nonc3C)C2)cc1 (stereo not drawn)	1	2	97	1.2	-17	104	.	.	.
O=C(N/N=C/c1ccco1)C1CC1c1ccccc1 (stereo not drawn)	-2	-1	102	0.97	-2	102	.	.	.
O=C(N/N=C/c1ccc2ncccc2c1)c1ccco1	28	67*	72	1.1	116	47	32	8	-42
COc1ccc(N(CC(=O)O)S(=O)(=O)c2ccc(C)cc2)cc1Cl	-6	7	104	1.1	-16	99	.	.	.
Cc1cc(CN(C)C(=O)c2cc(COc3ccc4ncccc4c3)on2)on1	21	58*	80	0.9	1	55	56*	19*	19*
O=C(c1cc(-c2ccc3c(c2)OCO3)on1)N1CCOCC1	-14	52*	112	3.1	112	59	5	-10	-48
CC(=O)Nc1ccc(SCC(=O)c2cc(C)n(-c3ccccc3)c2C)cc1	-45	44*	141*	0.46	99	61	13	-46	-118
Cc1ccc(S(=O)(=O)NCc2ccncc2)c(C)c1C	29	81*	73	0.93	-10	32	82*	26*	14
O=C(Nc1ccnc(-c2ccncc2)n1)c1ccc(Cl)cc1	1	6	98	1.1	3	97	.	.	.
CC1CCN(S(=O)(=O)c2ccc(Oc3ccc([N+](=O)[O-])cc3)cc2)CC1	12	47*	89	0.73	-8	68	18	-3	1
Cc1ccc(C(=O)Oc2ccccc2N2C(=O)C3CCCCC3C2=O)cc1 (stereo not drawn)	4	54*	96	1.2	5	60	38	-1	6
CN(C)C(=O)C1CCC(=O)N1Cc1cccs1 (stereo not drawn)	-2	8	100	1.2	-14	102	.	.	.
CN(CCCC(=O)Nc1ccncc1)S(=O)(=O)c1ccc(Cl)cc1	13	47*	88	0.77	0	62	39	0	21*

Screens from PubChem BioAssay.
